In ChEMBL document CHEMBL4002632, “Development of gallic acid formazans as novel enoyl acyl carrier protein reductase inhibitors for the treatment of tuberculosis” (Bioorg Med Chem Lett, 2017) one finds MIC data, which are given here for 10 compounds.

Converted amounts (≈) assume the structure as drawn. The source made the active and inactive calls. The rule behind the calls is not given here.

What all share (format): functional
Experiment [1] concerns Mycobacterium tuberculosis. As to the kind of experiment: Antimycobacterial activity against isoniazid/rifampicin/kanamycin/streptomycin-resistant Mycobacterium tuberculosis by microplate Alamar Blue assay. The procedure, abridged:
(§1)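 MIC against multidrug-resistant M. tuberculosis strains: HR, HRKS, HRKCpm, HRKSXMfxLev and HRS. Linezolid served as reference.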

In experiment [2] the test system is Mycobacterium tuberculosis. As to the kind of experiment: Antimycobacterial activity against isoniazid/rifampicin/kanamycin/capreomycin-resistant Mycobacterium tuberculosis by microplate Alamar Blue assay. Summed up: as §1
(In general: Resazurin is reduced to fluorescent resorufin, in cell work by metabolically active cells.)

Experiment [3] deals with Mycobacterium tuberculosis. As to the kind of experiment: Antimycobacterial activity against isoniazid/rifampicin/kanamycin/streptomycin/ofloxacin/moxifloxacin/levofloxacin-resistant Mycobacterium tuberculosis by microplate Alamar Blue assay. Summed up: as §1
Experiment [4] has as its system Mycobacterium tuberculosis. As to the kind of experiment: Antimycobacterial activity against isoniazid/rifampicin/streptomycin-resistant Mycobacterium tuberculosis by microplate Alamar Blue assay. Summed up:
as §1

The test system of experiment [5] is Mycobacterium tuberculosis. In words: Antimycobacterial activity against isoniazid/rifampicin-resistant Mycobacterium tuberculosis by microplate Alamar Blue assay. The procedure, abridged:
as §1

Take `O=C(N/N=C(/N=N/c1ccc(F)cc1)c1ccccc1)c1cc(O)c(O)c(O)c1`: the MIC (usually the lowest concentration that inhibits growth of the organism) in experiment [1] worked out at 0.73 µM (≈ 0.288 µg/mL); in experiment [2], 1.92 µM (≈ 0.757 µg/mL); in experiment [4] it was 0.96 µM (≈ 0.379 µg/mL); in experiment [5], 0.49 µM (≈ 0.193 µg/mL). For the same compound, in experiment [3], the MIC entry was “inactive”.

Regarding `O=C(N/N=C(/N=N/c1ccccc1)c1ccccc1)c1cc(O)c(O)c(O)c1`, the MIC result in experiment [1], in experiment [2], in experiment [3], in experiment [4] and in experiment [5] was “inactive” in each case.

In the case of `O=C(N/N=C(/N=N/c1ccc(Cl)cc1Cl)c1ccccc1)c1cc(O)c(O)c(O)c1`, the MIC worked out at 5.16 µM (≈ 2.3 µg/mL) in experiment [1]; 7.43 µM (≈ 3.31 µg/mL) in experiment [2]; 11.4 µM (≈ 5.09 µg/mL) in experiment [3]; 1.34 µM (≈ 0.597 µg/mL) in experiment [4]; 0.33 µM (≈ 0.147 µg/mL) in experiment [5].

Regarding `O=C(N/N=C(/N=N/c1ccc([N+](=O)[O-])cc1)c1ccccc1)c1cc(O)c(O)c(O)c1`, the minimal inhibitory concentration (MIC) in experiment [1] was 22.3 µM (≈ 9.4 µg/mL); in experiment [2], 14 µM (≈ 5.9 µg/mL); in experiment [4], 5.46 µM (≈ 2.3 µg/mL); in experiment [5], 2.85 µM (≈ 1.2 µg/mL). In addition, the MIC result in experiment [3] was “inactive”.

`Cc1ccccc1/N=N/C(=N/NC(=O)c1cc(O)c(O)c(O)c1)c1ccccc1`: the values for the MIC in experiment [1], in experiment [4] and in experiment [5] were 16 µM (≈ 6.25 µg/mL), 5.89 µM (≈ 2.3 µg/mL) and 5.89 µM (≈ 2.3 µg/mL), respectively. For the same compound, the MIC result in experiment [2] and in experiment [3] was “inactive” throughout.

With `O=C(N/N=C(/N=N/c1ccccc1Cl)c1ccccc1)c1cc(O)c(O)c(O)c1`, the MIC entry in experiment [1], in experiment [2] and in experiment [3] was “inactive” in each case. The MIC in experiment [4] was 2.95 µM (≈ 1.21 µg/mL); in experiment [5] it was 2.9 µM (≈ 1.19 µg/mL).

On to `COc1ccccc1/N=N/C(=N/NC(=O)c1cc(O)c(O)c(O)c1)c1ccccc1`, for which the MIC entry in experiment [1], in experiment [2], in experiment [3] and in experiment [4] was “inactive” in each case. The compound further registered a minimal inhibitory concentration (MIC) in experiment [5] of 23.9 µM (≈ 9.69 µg/mL).

In the case of `CC(=O)NC[C@H]1CN(c2ccc(N3CCOCC3)c(F)c2)C(=O)O1` [LINEZOLID], the MIC in experiment [1] came to 2.78 µM (≈ 0.938 µg/mL); in experiment [2] it was 1.86 µM (≈ 0.627 µg/mL); in experiment [3] it was 1.86 µM (≈ 0.627 µg/mL); in experiment [4], 3.7 µM (≈ 1.25 µg/mL); in experiment [5] it was 3.7 µM (≈ 1.25 µg/mL).

Turning to `COc1ccc(/N=N/C(=N/NC(=O)c2cc(O)c(O)c(O)c2)c2ccccc2)cc1`, the minimal inhibitory concentration (MIC) in experiment [1] turned out to be 2.92 µM (≈ 1.19 µg/mL); in experiment [2], 7.62 µM (≈ 3.1 µg/mL); in experiment [3], 10.6 µM (≈ 4.29 µg/mL); in experiment [4] it was 1.9 µM (≈ 0.772 µg/mL); in experiment [5], 1.9 µM (≈ 0.772 µg/mL).

Consider `O=C(N/N=C(/N=N/c1ccccc1[N+](=O)[O-])c1ccccc1)c1cc(O)c(O)c(O)c1`, for which the MIC entry in experiment [1], in experiment [2] and in experiment [3] was “inactive” throughout. Moreover, the results for the MIC in experiment [4] and in experiment [5] were 14.8 µM (≈ 6.25 µg/mL) and 5.46 µM (≈ 2.3 µg/mL), respectively.
